Experimental data published in ChEMBL document CHEMBL4364301 (Eur J Med Chem, 2019).
pIC50: −log10 of the molar value.

Key:
Type in all cases: functional
[1] = tested on: VCaP; test: Antiproliferative activity against human VCaP cells assessed as reduction in cell growth incubated for 96 hrs by propidium iodide based 2D monolayer assay
Procedure, shortened: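 VCaP cells in RPMI 1640 with 10% FCS at 37 °C, 5% CO2, seeded 4,000–20,000 cells/well and left 24 h before dosing. Compounds from DMSO stocks were diluted in half-log steps in medium, 10 concentrations 0.0032–100 μM, triplicate wells, max 0.3% DMSO. After 96 h, cells were washed, stained with 7 μg/ml propidium iodide plus 0.1% Triton X-100 for 1–2 h at room temperature, and fluorescence read at ex 530/em 620 nm.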

[2] = tested on: DU-145; test: Antiproliferative activity against human DU145 cells assessed as reduction in cell growth incubated for 96 hrs by propidium iodide based 2D monolayer assay; settings: DU-145, 96 h
Procedure, shortened: (§1)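 After 24 h recovery, compound in medium or medium alone (control wells) was added at 10 half-log concentrations from 0.0032 to 100 µM, in triplicate, with at most 0.3% DMSO. After 96 h, wells were PBS-washed, stained with 7 µg/ml PI and 0.1% Triton X-100, and fluorescence read at 530/620 nm. IC50 came from a 4-parameter fit, geometric mean.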

[3] = tested on: CWR22R; test: Antiproliferative activity against human 22Rv1 cells assessed as reduction in cell growth incubated for 96 hrs by propidium iodide based 2D monolayer assay; settings: 22Rv1, 96 h; procedure, shortened: as §1
[4] = tested on: LNCaP; test: Antiproliferative activity against human LNCAP cells assessed as reduction in cell growth incubated for 96 hrs by propidium iodide based 2D monolayer assay; procedure, shortened: as §1

## CC1(C)C(=O)N(c2cccc(S(F)(F)(F)(F)F)c2)C(=S)N1c1ccc(C(F)(F)F)cc1
[1]
  pIC50: 4.27
[2]
  pIC50: 4.40
[3]
  pIC50: 4.65
[4]
  pIC50: 5.28

## CC1(C)C(=O)N(c2ccc([N+](=O)[O-])c(C(F)(F)F)c2)C(=S)N1c1cccc(S(F)(F)(F)(F)F)c1
[1]
  pIC50: 4.00
[2]
  pIC50: 4.00
[3]
  pIC50: 4.00
[4]
  pIC50: 4.00

## CC1(C)C(=O)N(c2ccc([N+](=O)[O-])c(C(F)(F)F)c2)C(=S)N1c1ccc(S(F)(F)(F)(F)F)cc1
[1]
  pIC50: 4.00
[2]
  pIC50: 4.00
[3]
  pIC50: 4.00
[4]
  pIC50: 4.89

## CC1(C)C(=O)N(c2ccc([N+](=O)[O-])cc2C(F)(F)F)C(=S)N1c1ccc(S(F)(F)(F)(F)F)cc1
[1]
  pIC50: 4.00
[2]
  pIC50: 4.00
[3]
  pIC50: 4.00
[4]
  pIC50: 4.00

## CC1(C)C(=O)N(c2ccc(C#N)c(C(F)(F)F)c2)C(=S)N1c1cccc(S(F)(F)(F)(F)F)c1
[1]
  pIC50: 4.00
[2]
  pIC50: 4.00
[3]
  pIC50: 4.00
[4]
  pIC50: 5.16

## CNC(=O)c1ccc(N2C(=S)N(c3cccc(S(F)(F)(F)(F)F)c3)C(=O)C2(C)C)cc1F
[1]
  pIC50: 4.25
[2]
  pIC50: 4.29
[3]
  pIC50: 4.43
[4]
  pIC50: 4.60

## CC(O)(CSc1cc(C(F)(F)F)cc(C(F)(F)F)c1)C(=O)Nc1cccc(S(F)(F)(F)(F)F)c1 (centres undefined)
[1]
  pIC50: 5.40
[2]
  pIC50: 5.03
[3]
  pIC50: 5.36
[4]
  pIC50: 5.32

## CC1(C)C(=O)N(c2ccc(S(F)(F)(F)(F)F)cc2)C(=S)N1c1cccc(C(F)(F)F)c1
[1]
  pIC50: 4.00
[2]
  pIC50: 4.00
[3]
  pIC50: 4.22
[4]
  pIC50: 5.06

## CC1(C)C(=O)N(c2ccc(S(F)(F)(F)(F)F)cc2)C(=S)N1c1ccc(C(F)(F)F)cc1
[1]
  pIC50: 4.00
[2]
  pIC50: 4.00
[3]
  pIC50: 4.00
[4]
  pIC50: 4.32

## CNC(=O)c1ccc(N2C(=S)N(c3ccc(S(F)(F)(F)(F)F)cc3)C(=O)C2(C)C)cc1F
[1]
  pIC50: 4.50
[2]
  pIC50: 4.38
[3]
  pIC50: 4.49
[4]
  pIC50: 4.64

## CC1(C)C(=O)N(c2ccc([N+](=O)[O-])cc2C(F)(F)F)C(=S)N1c1cccc(S(F)(F)(F)(F)F)c1
[1]
  pIC50: 4.00
[2]
  pIC50: 4.00
[3]
  pIC50: 4.36
[4]
  pIC50: 5.28

## CC(O)(CSc1cccc(C(F)(F)F)c1)C(=O)Nc1cccc(S(F)(F)(F)(F)F)c1 (racemic)
[1]
  pIC50: 4.69
[2]
  pIC50: 4.72
[3]
  pIC50: 4.89
[4]
  pIC50: 4.90

## CC(O)(CSc1ccc(S(F)(F)(F)(F)F)cc1)C(=O)Nc1cccc(S(F)(F)(F)(F)F)c1 (racemic)
[1]
  pIC50: 4.62
[2]
  pIC50: 4.61
[3]
  pIC50: 4.88
[4]
  pIC50: 4.90

## CC(O)(CSc1ccccc1C(F)(F)F)C(=O)Nc1ccc(S(F)(F)(F)(F)F)cc1 (racemic)
[1]
  pIC50: 4.68
[2]
  pIC50: 4.80
[3]
  pIC50: 4.88
[4]
  pIC50: 4.91

## CC(O)(CSc1ccc(S(F)(F)(F)(F)F)cc1)C(=O)Nc1ccc([N+](=O)[O-])c(C(F)(F)F)c1 (racemic)
[1]
  pIC50: 5.00
[2]
  pIC50: 4.86
[3]
  pIC50: 5.04
[4]
  pIC50: 5.06

## CC(O)(CSc1cccc(S(F)(F)(F)(F)F)c1)C(=O)Nc1ccc(C#N)cc1C(F)(F)F (racemic)
[1]
  pIC50: 4.51
[2]
  pIC50: 4.43
[3]
  pIC50: 4.67
[4]
  pIC50: 4.75

## CC(O)(CSc1ccc(C(F)(F)F)cc1)C(=O)Nc1ccc(S(F)(F)(F)(F)F)cc1 (racemic)
[1]
  pIC50: 4.61
[2]
  pIC50: 4.54
[3]
  pIC50: 4.83
[4]
  pIC50: 4.77

## CC(O)(CSc1ccccc1OC(F)(F)F)C(=O)Nc1ccc(S(F)(F)(F)(F)F)cc1 (racemic)
[1]
  pIC50: 5.00
[2]
  pIC50: 4.54
[3]
  pIC50: 4.82
[4]
  pIC50: 4.97

## CC(O)(CSc1cccc(C(F)(F)F)c1)C(=O)Nc1ccc(S(F)(F)(F)(F)F)cc1 (racemic)
[1]
  pIC50: 4.73
[2]
  pIC50: 4.58
[3]
  pIC50: 4.63
[4]
  pIC50: 4.74

## CC(O)(CSc1cccc(S(F)(F)(F)(F)F)c1)C(=O)Nc1ccc([N+](=O)[O-])c(C(F)(F)F)c1 (racemic)
[1]
  pIC50: 5.01
[2]
  pIC50: 4.86
[3]
  pIC50: 5.06
[4]
  pIC50: 5.07

## CC(O)(CSc1ccc(F)cc1)C(=O)Nc1ccc(S(F)(F)(F)(F)F)cc1 (racemic)
[1]
  pIC50: 4.64
[2]
  pIC50: 4.60
[3]
  pIC50: 4.87
[4]
  pIC50: 4.90

## CC(O)(CSc1ccc(C(F)(F)F)cc1)C(=O)Nc1cccc(S(F)(F)(F)(F)F)c1 (racemic)
[1]
  pIC50: 4.56
[2]
  pIC50: 4.57
[3]
  pIC50: 4.57
[4]
  pIC50: 4.76

## CC(O)(CSc1ccc(C(F)(F)F)cn1)C(=O)Nc1ccc(S(F)(F)(F)(F)F)cc1 (racemic)
[1]
  pIC50: 4.72
[2]
  pIC50: 4.51
[3]
  pIC50: 4.70
[4]
  pIC50: 4.91

## CC(O)(CSc1ccc(S(F)(F)(F)(F)F)cc1)C(=O)Nc1ccc([N+](=O)[O-])cc1C(F)(F)F (racemic)
[1]
  pIC50: 4.58
[2]
  pIC50: 4.84
[3]
  pIC50: 4.88
[4]
  pIC50: 4.99

## CC(O)(CSc1ccc(S(F)(F)(F)(F)F)cc1)C(=O)Nc1ccc(C#N)cc1C(F)(F)F (racemic)
[1]
  pIC50: 4.69
[2]
  pIC50: 4.75
[3]
  pIC50: 4.88
[4]
  pIC50: 4.82

## CC(O)(CSc1cccc(OC(F)(F)F)c1)C(=O)Nc1ccc(S(F)(F)(F)(F)F)cc1 (racemic)
[1]
  pIC50: 4.86
[2]
  pIC50: 4.62
[3]
  pIC50: 4.85
[4]
  pIC50: 4.89

## CC(O)(CSc1cccc(S(F)(F)(F)(F)F)c1)C(=O)Nc1ccc([N+](=O)[O-])cc1C(F)(F)F (racemic)
[1]
  pIC50: 4.54
[2]
  pIC50: 4.72
[3]
  pIC50: 4.76
[4]
  pIC50: 4.90

## CC(O)(CSc1cccc(S(F)(F)(F)(F)F)c1)C(=O)Nc1ccc(C#N)c(C(F)(F)F)c1 (racemic)
[1]
  pIC50: 4.50
[2]
  pIC50: 4.49
[3]
  pIC50: 4.69
[4]
  pIC50: 4.84

## CC(O)(CSc1ccc(OC(F)(F)F)cc1)C(=O)Nc1ccc(S(F)(F)(F)(F)F)cc1 (racemic)
[1]
  pIC50: 4.80
[2]
  pIC50: 4.90
[3]
  pIC50: 4.83
[4]
  pIC50: 4.79

## CC(O)(CSc1cccc(S(F)(F)(F)(F)F)c1)C(=O)Nc1ccc(S(F)(F)(F)(F)F)cc1 (racemic)
[1]
  pIC50: 4.55
[2]
  pIC50: 4.76
[3]
  pIC50: 4.75
[4]
  pIC50: 4.60

## CC(O)(CSc1ccc(S(F)(F)(F)(F)F)cc1)C(=O)Nc1ccc(S(F)(F)(F)(F)F)cc1 (racemic)
[1]
  pIC50: 4.55
[2]
  pIC50: 4.65
[3]
  pIC50: 4.61
[4]
  pIC50: 4.74

## CC(O)(CSc1cc(C(F)(F)F)cc(C(F)(F)F)c1)C(=O)Nc1ccc(S(F)(F)(F)(F)F)cc1 (racemic)
[1]
  pIC50: 4.71
[2]
  pIC50: 4.53
[3]
  pIC50: 4.80
[4]
  pIC50: 4.75

## CC(O)(CSc1ccccc1C(F)(F)F)C(=O)Nc1cccc(S(F)(F)(F)(F)F)c1 (racemic)
[1]
  pIC50: 4.68
[2]
  pIC50: 4.80
[3]
  pIC50: 4.88
[4]
  pIC50: 4.91

## CC(O)(CSc1cccc(S(F)(F)(F)(F)F)c1)C(=O)Nc1cccc(S(F)(F)(F)(F)F)c1 (racemic)
[1]
  pIC50: 4.54
[2]
  pIC50: 4.52
[3]
  pIC50: 4.76
[4]
  pIC50: 4.89

## CC(O)(CSc1ccc(S(F)(F)(F)(F)F)cc1)C(=O)Nc1ccc(C#N)c(C(F)(F)F)c1 (racemic)
[1]
  pIC50: 4.52
[2]
  pIC50: 4.55
[3]
  pIC50: 4.74
[4]
  pIC50: 4.77

## CC(O)(CSc1ccc(F)cc1)C(=O)Nc1cccc(S(F)(F)(F)(F)F)c1 (racemic)
[1]
  pIC50: 4.66
[2]
  pIC50: 4.41
[3]
  pIC50: 4.52
[4]
  pIC50: 4.57
